Experimental data from ChEMBL document CHEMBL1148939, “Montacin and cis-montacin, two new cytotoxic monotetrahydrofuran annonaceous acetogenins from Annona montana” (2004).
≈ marks a conversion by molar mass, not a printed value.

Key:
[1] = tested on: A549; test: Cytotoxicity against human A549 cells after 3 days by SRB assay; assay type: functional; details: A549, 72 h, read-out: ED50 (the source's name)
Procedure, shortened: (§1)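 Cells were grown in RPMI-1640 with 25 mM HEPES, 0.25% NaHCO3, 10% FBS and kanamycin. Freshly trypsinized cells were seeded at 1500-7500 per well with compound from a DMSO-diluted stock and cultured for 3 days. Attached cells were fixed with cold 50% TCA, stained with 0.4% SRB, and the solubilized dye was read at 562 nm. ED50 is the concentration giving 50% growth reduction over 3 days.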

[2] = tested on: MCF7; test: Cytotoxicity against human MCF7 cells after 3 days by SRB assay; assay type: functional; details: MCF7, 72 h, read-out: ED50 (the source's name); procedure, shortened: as §1
[3] = tested on: HCT-8; test: Cytotoxicity against human HCT8 cells after 3 days by SRB assay; assay type: functional; details: HCT-8, 72 h, read-out: ED50 (the source's name); procedure, shortened: as §1
[4] = tested on: SK-MEL-2; test: Cytotoxicity against human SK-MEL-2 cells after 3 days by SRB assay; assay type: functional; details: SK-MEL-2, 72 h, read-out: ED50 (the source's name); procedure, shortened: as §1
[5] = tested on: KB; test: Cytotoxicity against human KB cells after 3 days by SRB assay; assay type: functional; details: 72 h, read-out: ED50 (the source's name); procedure, shortened: as §1
[6] = tested on: KB; test: Cytotoxicity against human vincristine-resistant KB cells after 3 days by SRB assay; assay type: functional; details: 72 h, read-out: ED50 (the source's name); procedure, shortened: as §1
[7] = Cytotoxicity against human U87MG cells after 3 days by SRB assay; assay type: functional, U-87MG ATCC; details: U-87 MG, 72 h, read-out: ED50 (the source's name)
[8] = Cytotoxicity against human CAKI cells after 3 days by SRB assay; assay type: functional; details: 72 h, read-out: ED50 (the source's name); procedure, shortened: as §1
[9] = tested on: PC-3; test: Cytotoxicity against human PC3 cells after 3 days by SRB assay; assay type: functional; details: PC-3, 72 h, read-out: ED50 (the source's name); procedure, shortened: as §1
[10] = tested on: 1A9; test: Cytotoxicity against human 1A9 cells after 3 days by SRB assay; assay type: functional; details: 1A9, 72 h, read-out: ED50 (the source's name); procedure, shortened: as §1
[11] = tested on: 1A9/ptx-10; test: Cytotoxicity against human 1A9/PTX10 cells after 3 days by SRB assay; assay type: functional; details: 1A9/ptx-10, 72 h, read-out: ED50 (the source's name); procedure, shortened: as §1
[12] = tested on: 1A9; test: Cytotoxicity against human 1A9 cells after 6 days by SRB assay; assay type: functional; details: 1A9, 144 h, read-out: ED50 (the source's name)
Procedure, shortened: (§2)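 Parent 1A9 ovarian cells or the PTX10 subline (mutated β-tubulin) were grown in RPMI-1640 with 25 mM HEPES, 0.25% NaHCO3, 10% FBS and kanamycin. Freshly trypsinized cells were seeded at 1500-7500 per well with DMSO-diluted compound, cultured for 6 days, and evaluated by SRB staining. Activity was expressed as ED50.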

[13] = tested on: 1A9/ptx-10; test: Cytotoxicity against human 1A9/PTX10 cells after 6 days by SRB assay; assay type: functional; details: 1A9/ptx-10, 144 h, read-out: ED50 (the source's name); procedure, shortened: as §2
[14] = tested on: A549; test: Cytotoxicity against human A549 cells after 3 days by SRB assay in presence of Ca2+; assay type: functional; details: A549, 72 h, read-out: ED50 (the source's name)
Procedure, shortened: (§3)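 This is the 3-day SRB growth assay in RPMI-1640 with 10% FBS and 25 mM HEPES, with CaCl2 added to the bioassay as the Ca2+ source. Trypsinized cells were seeded at 1500-7500 per well with DMSO-diluted compound, then fixed with cold TCA, stained with 0.4% SRB and read at 562 nm. ED50 is the concentration causing 50% growth reduction.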

[15] = tested on: MCF7; test: Cytotoxicity against human MCF7 cells after 3 days by SRB assay in presence of Ca2+; assay type: functional; details: MCF7, 72 h, read-out: ED50 (the source's name); procedure, shortened: as §3
[16] = tested on: HCT-8; test: Cytotoxicity against human HCT8 cells after 3 days by SRB assay in presence of Ca2+; assay type: functional; details: HCT-8, 72 h, read-out: ED50 (the source's name); procedure, shortened: as §3
[17] = tested on: SK-MEL-2; test: Cytotoxicity against human SK-MEL-2 cells after 3 days by SRB assay in presence of Ca2+; assay type: functional; details: SK-MEL-2, 72 h, read-out: ED50 (the source's name); procedure, shortened: as §3
[18] = tested on: KB; test: Cytotoxicity against human KB cells after 3 days by SRB assay in presence of Ca2+; assay type: functional; details: 72 h, read-out: ED50 (the source's name); procedure, shortened: as §3
[19] = tested on: KB; test: Cytotoxicity against human vincristine-resistant KB cells after 3 days by SRB assay in presence of Ca2+; assay type: functional; details: 72 h, read-out: ED50 (the source's name); procedure, shortened: as §3
[20] = Cytotoxicity against human U87MG cells after 3 days by SRB assay in presence of Ca2+; assay type: functional, U-87MG ATCC; details: U-87 MG, 72 h, read-out: ED50 (the source's name)
[21] = Cytotoxicity against human CAKI cells after 3 days by SRB assay in presence of Ca2+; assay type: functional; details: 72 h, read-out: ED50 (the source's name); procedure, shortened: as §3
[22] = tested on: PC-3; test: Cytotoxicity against human PC3 cells after 3 days by SRB assay in presence of Ca2+; assay type: functional; details: PC-3, 72 h, read-out: ED50 (the source's name); procedure, shortened: as §3
[23] = tested on: 1A9; test: Cytotoxicity against human 1A9 cells after 3 days by SRB assay in presence of Ca2+; assay type: functional; details: 1A9, 72 h, read-out: ED50 (the source's name); procedure, shortened: as §3
[24] = tested on: 1A9/ptx-10; test: Cytotoxicity against human 1A9/PTX10 cells after 3 days by SRB assay in presence of Ca2+; assay type: functional; details: 1A9/ptx-10, 72 h, read-out: ED50 (the source's name); procedure, shortened: as §3
[25] = tested on: 1A9; test: Cytotoxicity against human 1A9 cells after 6 days by SRB assay in presence of Ca2+; assay type: functional; details: 1A9, 144 h, read-out: ED50 (the source's name)
Procedure, shortened: (§4)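 1A9 ovarian cells or the β-tubulin-mutant PTX10 subline were grown in RPMI-1640 with 10% FBS and 25 mM HEPES. CaCl2 was included in the bioassay as the Ca2+ source. Cells were seeded at 1500-7500 per well with DMSO-diluted compound and cultured for 6 days before SRB staining. The read-out was ED50.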

[26] = tested on: 1A9/ptx-10; test: Cytotoxicity against human 1A9/PTX10 cells after 6 days by SRB assay in presence of Ca2+; assay type: functional; details: 1A9/ptx-10, 144 h, read-out: ED50 (the source's name); procedure, shortened: as §4

SMILES	EC50 [1]	EC50 [2]	EC50 [3]	EC50 [5]	EC50 [6]	EC50 [7]	EC50 [9]	EC50 [10]	EC50 [11]	EC50 [12]	EC50 [13]	EC50 [14]	EC50 [15]	EC50 [16]	EC50 [18]	EC50 [19]	EC50 [20]	EC50 [22]	EC50 [23]	EC50 [24]	other results
CCCCCCC[C@H](O)[C@@H]1CC[C@@H]([C@@H](O)CCCCCCCCCC[C@H](O)CC(=O)CC[C@@H](O)CC2=C[C@H](C)OC2=O)O1 [MONTACIN]	12.9 µg/mL (≈ 21.1 µM)	10 µg/mL (≈ 16.4 µM)	16.5 µg/mL (≈ 27 µM)	16.6 µg/mL (≈ 27.2 µM)	> 20 µg/mL	> 20 µg/mL	> 20 µg/mL	> 10 µg/mL	> 10 µg/mL	6.7 µg/mL (≈ 11 µM)	7.9 µg/mL (≈ 12.9 µM)	7.4 µg/mL	5.5 µg/mL	12.3 µg/mL	9.1 µg/mL	13.9 µg/mL	14.2 µg/mL	14.2 µg/mL	6.7 µg/mL	7.5 µg/mL	EC50 [4]: 11.2 µg/mL (≈ 18.3 µM); EC50 [8]: > 20 µg/mL; EC50 [17]: 13.3 µg/mL; EC50 [21]: 14.2 µg/mL; EC50 [25]: 4.5 µg/mL; EC50 [26]: 2.8 µg/mL
CCCCCCC[C@@H](O)[C@H]1CC[C@@H]([C@@H](O)CCCCCCCCCC[C@@H](O)CC(=O)CC[C@@H](O)CC2=C[C@H](C)OC2=O)O1	6 µg/mL (≈ 9.82 µM)	6.7 µg/mL (≈ 11 µM)	12.9 µg/mL (≈ 21.1 µM)	7.7 µg/mL (≈ 12.6 µM)	13.4 µg/mL (≈ 21.9 µM)	15 µg/mL (≈ 24.6 µM)	11.9 µg/mL (≈ 19.5 µM)	3.6 µg/mL (≈ 5.89 µM)	5.9 µg/mL (≈ 9.66 µM)	0.54 µg/mL (≈ 0.884 µM)	1.8 µg/mL (≈ 2.95 µM)	5.5 µg/mL	6.4 µg/mL	11.7 µg/mL	8.2 µg/mL	13.8 µg/mL	14.3 µg/mL	12.1 µg/mL	2 µg/mL	5.3 µg/mL	EC50 [25]: 0.13 µg/mL; EC50 [26]: 0.11 µg/mL
